The nature of data set [1]: Aqueous solubility of the compound at 500 uM. The format is physicochemical. To be noted: buffer.
Data set [2] concerns the target Muscarinic acetylcholine receptor M3 (Homo sapiens) (UniProt P20309). As to the kind of experiment: Activity at human muscarinic M3 receptor expressed in HEK293T cells assessed as increase in carbachol-induced intracellular calcium level at 10 uM after 30 to 45 mins by fluorimetry. It counts as functional, cell-based. Particulars: HEK-293T. In short, it runs like this: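 HEK-293 cells stably expressing human M3 muscarinic receptor, plated overnight, loaded with Fluo4-NW for 30 min at 37 °C. Compound added at 10 uM final in 1% DMSO; baseline fluorescence read after 30-45 min, then carbachol injected (10 nM final). Intracellular Ca++ rise expressed as percent of baseline; triplicate determinations, DMSO control n=16.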

Data set [3] in a line: Selectivity ratio of IC50 for RGS8 to IC50 RGS4.
The target in data set [4] is T1, Regulator of G-protein signaling 8 (Homo sapiens, UniProt P57771).
T1 sequence (P57771 whole entry): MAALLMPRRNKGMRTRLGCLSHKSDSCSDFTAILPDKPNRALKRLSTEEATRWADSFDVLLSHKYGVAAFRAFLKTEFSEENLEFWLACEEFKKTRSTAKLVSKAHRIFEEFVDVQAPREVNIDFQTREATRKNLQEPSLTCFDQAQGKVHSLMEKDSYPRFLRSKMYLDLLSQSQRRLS
The data set can be described thus: Inhibition of RGS8 interaction with Galpha0 protein by flow cytometry protein interaction assay. A digest of the protocol: (§1)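 Inhibition of Gαo binding to RGS4 or RGS8. IC50 taken as the average of two independent experiments.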
A general note: In flow cytometry, cells or beads pass a laser one at a time.

For data set [5], the target named is Regulator of G-protein signaling 4 (Homo sapiens, UniProt P49798). As to the kind of experiment: Inhibition of RGS4 interaction with Galpha0 protein by flow cytometry protein interaction assay. In short, it runs like this:
as §1

pIC50: −log10 of the molar value. Calls of active or inactive are those of the source. The calls are words filed in the database; no cut-off is given here.

What is called pIC50 is the IC50 on a negative log10 scale, so that one unit is a factor of ten. Read a low pIC50 as a high IC50.

Muscarinic acetylcholine receptor M3 (Homo sapiens), sequence (P20309 whole entry, looked up): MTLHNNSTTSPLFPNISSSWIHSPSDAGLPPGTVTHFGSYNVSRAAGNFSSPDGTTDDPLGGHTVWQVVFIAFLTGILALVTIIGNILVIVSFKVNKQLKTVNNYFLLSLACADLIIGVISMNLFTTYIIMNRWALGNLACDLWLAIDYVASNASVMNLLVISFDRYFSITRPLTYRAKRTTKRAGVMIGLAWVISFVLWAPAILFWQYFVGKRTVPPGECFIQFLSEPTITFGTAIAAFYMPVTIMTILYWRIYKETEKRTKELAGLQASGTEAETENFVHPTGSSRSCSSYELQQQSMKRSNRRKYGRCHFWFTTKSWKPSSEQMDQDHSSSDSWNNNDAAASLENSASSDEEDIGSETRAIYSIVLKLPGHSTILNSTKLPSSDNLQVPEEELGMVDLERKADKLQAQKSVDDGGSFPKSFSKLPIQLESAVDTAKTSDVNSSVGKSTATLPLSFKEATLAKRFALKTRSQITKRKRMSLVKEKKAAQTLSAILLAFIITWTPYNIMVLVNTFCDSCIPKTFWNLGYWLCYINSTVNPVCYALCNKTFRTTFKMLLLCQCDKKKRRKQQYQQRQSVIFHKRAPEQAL
Regulator of G-protein signaling 4, sequence (P49798 whole entry): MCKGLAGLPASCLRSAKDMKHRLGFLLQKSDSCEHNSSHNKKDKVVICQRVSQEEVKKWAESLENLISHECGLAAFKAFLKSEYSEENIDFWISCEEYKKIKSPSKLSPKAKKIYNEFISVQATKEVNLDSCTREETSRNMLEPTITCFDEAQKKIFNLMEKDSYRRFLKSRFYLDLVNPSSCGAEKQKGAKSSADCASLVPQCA

Turning to `CCCCn1c(=O)sn(CC)c1=O`, the solubility entry in data set [1] is on record as “soluble”. Further, in data set [2], the result was inactive.
For `Cc1ccc(-n2sc(=O)n(Cc3ccc(Cl)c(Cl)c3)c2=O)cc1`, the Ratio IC50 in data set [3] is 460.
As for `Cc1ccc(-n2sc(=O)n(C)c2=O)cc1`, in data set [3], the Ratio IC50 was 445.
Take `CCCCn1sc(=O)n(Cc2ccc(F)cc2)c1=O`: the Ratio IC50 in data set [3] was found to be 2020.
Same read-out and setting: the result for `O=c1sn(-c2ccc(Cl)c(Cl)c2)c(=O)n1Cc1ccc(F)cc1` reads 481; that for `O=c1sn(-c2cccc(C(F)(F)F)c2)c(=O)n1Cc1ccccc1`, 286.
In the case of `CC(C)Cn1c(=O)sn(C(C)(C)C)c1=O`, in data set [1], the solubility result is recorded as “soluble”. Besides, in data set [3], the Ratio IC50 amounted to 6660.
On to `COc1ccc(-n2sc(=O)n(Cc3ccc(F)cc3)c2=O)cc1`, for which the Ratio IC50 in data set [3] was found to be 1050.
For the molecule `CCCCn1sc(=O)n(CC(C)C)c1=O`, in data set [1], the solubility result is “soluble”. For the same molecule, the Ratio IC50 in data set [3] was 2540.
For `Cn1c(=O)sn(C(C)(C)C)c1=O`, in that order: “soluble” and 2020.
Take `O=c1sn(-c2ccccc2)c(=O)n1Cc1ccc(F)cc1`: the Ratio IC50 in data set [3] was found to be 380.
`Cc1ccc(-n2sc(=O)n(Cc3cccc(C)c3)c2=O)cc1`: the Ratio IC50 in data set [3] was determined as 679.
With `CCn1sc(=O)n(C)c1=O`, in data set [1], the solubility result is “soluble”. For the same molecule, in data set [3], the Ratio IC50 was 1660.
For the molecule `Cc1ccc(CN2C(=O)CN(c3ccc(C)cc3)C2=O)cc1`, the pIC50 in data set [4] and in data set [5] was less than 4.00 each time.
`Cc1ccc(-n2sc(=O)n(Cc3ccc(Cl)cc3)c2=O)cc1`: the Ratio IC50 in data set [3] stood at 2170.
As to `O=c1sn(-c2ccccc2)c(=O)n1Cc1ccccc1`, the Ratio IC50 in data set [3] amounted to 239.
In the case of `CCn1sc(=O)n(CCOC)c1=O`, the outcome in data set [2] was inactive. Moreover, the Ratio IC50 in data set [3] amounted to 665.
On to `O=c1sn(-c2cccc(Cl)c2)c(=O)n1Cc1ccccc1`, for which the Ratio IC50 in data set [3] amounted to 335.
Take `CCCCn1sc(=O)n(C)c1=O`: in data set [1], the solubility entry was “soluble”. Besides, the Ratio IC50 in data set [3] came out at 1210.
On to `COc1ccc(-n2sc(=O)n(Cc3ccccc3)c2=O)cc1`, for which the Ratio IC50 in data set [3] was determined as 515.
With `CCCCn1c(=O)sn(-c2ccc(C)cc2)c1=O`, the Ratio IC50 in data set [3] came to 483.
In the case of `O=c1sn(-c2ccc(Cl)cc2)c(=O)n1Cc1ccccc1`, in data set [3], the Ratio IC50 amounted to 183.
Take `O=c1sn(-c2ccc(Cl)cc2)c(=O)n1Cc1ccc(F)cc1`: the Ratio IC50 in data set [3] worked out at 564.
On to `Cc1ccc(-n2sc(=O)n(Cc3cccc(Cl)c3)c2=O)cc1`, for which, in data set [3], the Ratio IC50 was 1000.
Turning to `CCn1sc(=O)n(CC(C)C)c1=O`, the solubility entry in data set [1] is on record as “soluble”. Further, the Ratio IC50 in data set [3] worked out at 2680.
Consider `Cc1ccc(Cn2sc(=O)n(Cc3ccc(F)cc3)c2=O)cc1`, for which the Ratio IC50 in data set [3] came out at 3090.
With `CCCCn1c(=O)sn(C(C)(C)C)c1=O`, the solubility result in data set [1] is “soluble”. The Ratio IC50 in data set [3] was determined as 2220.
Take `Cc1cccc(-n2sc(=O)n(Cc3ccccc3)c2=O)c1`: the Ratio IC50 in data set [3] amounted to 558.
Turning to `O=c1sn(-c2cccc(Cl)c2)c(=O)n1Cc1ccc(F)cc1`, in data set [3], the Ratio IC50 was 245.
On to `Cc1ccc(-n2sc(=O)n(CC(C)C)c2=O)cc1`, for which the Ratio IC50 in data set [3] came out at 550.
`COc1ccc(Cn2c(=O)sn(-c3ccc(C)cc3)c2=O)cc1` gave a negative-log IC50 (pIC50) in data set [5] of 6.75. The Ratio IC50 in data set [3] was determined as 1780.
For `Cc1ccc(-n2sc(=O)n(Cc3ccccc3)c2=O)cc1`, in data set [3], the Ratio IC50 turned out to be 519.
Still for that read-out and setting: to `O=c1sn(-c2cccc(C(F)(F)F)c2)c(=O)n1Cc1ccc(F)cc1` belongs 204.
As to `CCCCn1sc(=O)n(CCCC)c1=O`, the solubility result in data set [1] is recorded as “soluble”. For the same molecule, the Ratio IC50 in data set [3] was 4110.
In the case of `Cc1ccc(Cn2sc(=O)n(Cc3ccccc3)c2=O)cc1`, in data set [3], the Ratio IC50 amounted to 2840.
The same measure, in the same setting: the result for `CCn1sc(=O)n(Cc2ccc(F)cc2)c1=O` reads 842.
In the case of `Cc1ccc(-n2sc(=O)n(Cc3ccc(F)cc3)c2=O)cc1`, the negative logarithm of the IC50 (pIC50) in data set [4] was 4.96; in data set [5], 7.52. In addition, the outcome in data set [2] was Active. Besides, the Ratio IC50 in data set [3] amounted to 366.
Regarding `Cc1cccc(-n2sc(=O)n(Cc3ccc(F)cc3)c2=O)c1`, in data set [3], the Ratio IC50 was 59.
Same read-out and setting: to `O=c1sn(-c2ccc(Cl)c(Cl)c2)c(=O)n1Cc1ccccc1` belongs 149; to `Cc1ccc(Cn2c(=O)sn(-c3ccc(C)cc3)c2=O)cc1`, 1340.

These data come from ChEMBL document CHEMBL2034949, “Small Molecule Inhibitors of Regulator of G Protein Signalling (RGS) Proteins” (ACS Med Chem Lett, 2012).
